Assay outcomes as filed in PubChem BioAssay.
Most compounds without a hit are left out; they make up all but 1.8% or so of the library.
MT1-MMP act inh = blocks activation of human MT1-MMP; HT1080 RFP-PRO-GFP cells, GFP/RFP ratio fluorescence, overnight; percent of plate control window, DMSO zero; actives 0.061% (n = 360,000); AID 651647; GFP/RFP ratio change, % at 20 µM; P50281;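 active = GFP/RFP ratio change of at least 30% with cell ATP level not reduced by more than half and red fluorescence within 50% of control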
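Assay system – RFP-PRO-GFP reporter HT1080 cells · Compound dosing – single dose of 20 µM compound, 1% DMSO final · Incubation – overnight compound exposure at 37 °C · Measure – GFP/RFP fluorescence ratio · Benchmarks – DMSO wells and RFP-L50D-GFP cells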
eIF4H FP inh = inhibitors of RNA binding by human eIF4H; Q15056; eIF4H fluorescence polarization binding assay; inhibition, % at 35 µM; actives 0.94% (n = 290,000);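 also: calls also rest on retests at 20 µM and on dose response follow-up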
MLLE-PAM2 inh = blocks PAM2 peptide binding to the PABP1 MLLE domain; GST-MLLE / FITC-PAM2 fluorescence polarization; inhibition, % at 20 µM; actives 0.36% (n = 360,000); P11940; AID 588489; in the data active = inhibition above about 35%, passing the limit was not always enough;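 also: plate controls were DMSO wells with GST-MLLE for no effect and wells lacking GST-MLLE protein for full effect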
SKN-1 block = C. elegans SKN-1 inhibition | C. elegans VP596 Pgst-4::GFP/RFP ratio, acrylamide-induced, 24 h | inhibition, % at 21.8 µM | actives 0.49% (n = 360,000);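 active = interference check ratio from 0.5 to 1.5 plus GFP to RFP signal ratio inhibition reaching or exceeding a fixed threshold, cut at about 30% in these data, passing the limit was not always enough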
PABP polyA inh = blocks human PABP binding to poly(A) RNA | P11940 | fluorescence polarization | calls only at 35 µM | actives 1% (n = 290,000);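 also: calls also rest on retests at 20 µM and on dose response follow-up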
The depositor's hits bear a star; i = inactive; ? = inconclusive; nt = no result shown; + = active, no number. Unless noted, no rule for the calls is given here.

SMILES | MT1-MMP act inh | eIF4H FP inh | MLLE-PAM2 inh | SKN-1 block | PABP polyA inh
NC(=O)/C(=C/c1ccco1)NC(=O)c1ccc(Br)o1 | 1.8 | nt | -17.3 | 19.2 | nt
CCN1CC2=C(OC(N)=C(C#N)C2c2cccs2)/C(=C\c2cccs2)C1 (stereo unspecified) | -29.8 | 97.6* | -52.0 | 13.8 | +
C=CCSc1nnc2c(n1)OC(c1cccnc1)Nc1ccccc1-2 (stereo unspecified) | 2.5 | -3.4 | 7.5 | -13.3 | i
O=C1/C(=C\c2ccncc2)CCc2ccccc21 | 3.3 | nt | -10.2 | -2.7 | nt
Nc1c(C(=O)O)sc2nc(-c3ccc(F)cc3)cc(-c3ccccc3)c12 | -17.6 | 80.7 | -41.9 | 3.6 | +
CCN(CC)c1ccc(/C=C2\CCC(/C=C(\C#N)C(=O)Nc3ccccc3F)=C2N2CCOCC2)cc1 | 69.4 | 61.3* | -77.8 | 23.6 | i
CN(C)/C=C(\C=O)c1onc(-c2ccccc2Cl)c1C#N | -2.8 | 9.4 | -0.7 | -9.0 | i
C[C@H](O)C(=O)C1=Nc2c(nc(N)[nH]c2=O)NC1 | -2.9 | nt | 13.6 | -7.6 | nt
COc1cc2c3c(c1)/C(=C1/SC(NC(C)=O)=NC1=O)C(=O)N3C(C)(C)C=C2C | 1.1 | 17.8 | 36.9* | 0.0 | i
Cc1cccc(C)c1NC(=O)CSc1nnc(-c2ccco2)c(-c2ccco2)n1 | -18.9 | 99.9* | 29.7 | 19.1 | +
O=C(C(=O)N1CCN(c2cccc(Cl)c2)CC1)c1cn(CC(=O)N2CCOCC2)c2ccccc12 | 3.4 | -0.6 | -9.4 | 20.1 | i
O=C1C=C(O)CC2(CCCCC2)C1 | 7.0 | nt | -2.4 | -13.1 | nt
CCC(=O)Nc1nc(CC(=O)Nc2ccccc2OC)cs1 | 2.7 | -0.5 | -9.0 | 35.5* | i
Fc1ccc(CSc2ncnc3ccccc23)cc1 | -12.6 | -5.1 | 3.6 | 62.2* | i
O=C(Oc1cccc([N+](=O)[O-])c1)C1CCN(C(=O)c2ccc(F)cc2)CC1 | -1.4 | 12.2 | 0.6 | -1.4 | i
NC(=NC(=O)c1ccc(OCC(F)(F)F)nc1)c1ccccc1 | 2.4 | 1.8 | 2.4 | 38.0* | i
COc1cc(C2CC(=O)Oc3c2c(=O)n(C)c2ccccc32)ccc1O (stereo unspecified) | -2.4 | 64.4* | 3.4 | -3.6 | i
O=C(CCl)Nc1ccc(N=Nc2ccccc2)cc1 | -4.3 | + | -5.8 | 19.2 | i
O=C(N/N=C/c1ccc(-c2ccccc2[N+](=O)[O-])o1)c1cncc(Br)c1 | 2.8 | 10.2 | 18.8 | -3.4 | i
CC(=NNC(=S)Nc1cccc(Cl)c1)c1ccccn1 | 14.7 | nt | 31.8 | 38.8* | nt
O=C(Nc1ccccc1)N1CCc2scc[n+]2-c2ccccc21 | 3.5 | 42.5 | 22.1 | 7.8 | i
CC(C)OCCCNc1ncnc2c1nc1n2CCCC1 | -1.1 | 93.5* | 3.5 | 0.1 | +
Cc1ccccc1-n1c(O)cc(=O)[nH]c1=S | -6.2 | 52.9* | 19.2 | -1.7 | i
O=C(/C=C/c1cccs1)N1CCc2ccccc21 | -12.5 | 0.7 | -0.4 | 35.0* | i
CC(C)CC(=O)c1c(O)c(C=O)c(O)c2c1O[C@@]1(C)[C@@H](C2)C[C@H]2C[C@@H]1C2(C)C | 13.8 | nt | 2.2 | 3.8 | nt
SMILES | MT1-MMP act inh | eIF4H FP inh | MLLE-PAM2 inh | SKN-1 block | PABP polyA inh
COc1ccc(NC(=O)Nc2sc(NS(=O)(=O)c3ccccc3)nc2C)cc1 | nt | -4.0 | 40.3* | 10.1 | i
Fc1ccc(-c2cnc(-c3cccs3)o2)cc1 | -5.4 | -7.7 | -8.2 | 92.1* | i
COc1ccc(CC(=O)Nc2cc(S(=O)(=O)N3CCOCC3)ccc2N2CCOCC2)cc1 | -6.9 | -4.8 | 3.1 | 36.0* | i
CC(C)(C)NC(=O)c1ccc2c(c1)C1C3CCC(C3)C1C(c1ccccc1)N2 (stereo unspecified) | -25.5 | -5.8 | 11.2 | 10.9 | i
Oc1nc(Nc2cccc(Cl)c2)sc1/C=C1\C=Nc2ccccc21 | -4.4 | 4.2 | -21.8 | 3.9 | i
COc1ccc2c(-c3ccccc3)cc(SCC(N)=O)nc2c1 | -31.0 | 80.3* | -77.4 | 22.7 | +
COc1ccc(C(=S)N2CCCC2)cc1OC | -10.3 | -6.7 | -2.8 | 1.9 | i
Cc1ccc(C)c(S(=O)(=O)Nc2ccc(-n3cnnn3)cc2)c1 | -4.9 | nt | -11.4 | -1.6 | nt
Oc1cc(NCCc2cccnc2)cc2cccnc12 | -2.8 | nt | 50.0* | 20.1 | nt
CC1CCCC(NC(=O)CN2CCN(S(=O)(=O)c3ccc(Br)s3)CC2)C1C (stereo unspecified) | -1.1 | nt | -10.3 | 5.1 | nt
CCCS(=O)(=O)NC(=O)C1(C)CCCN(C(=O)c2ccc(OC)cc2)C1 (stereo unspecified) | -0.3 | nt | 2.8 | 1.7 | nt
C1CCN(C2CCN(c3nc4nonc4nc3N3CCSCC3)CC2)C1 | 0.5 | 0.5 | -6.4 | 3.2 | i
O=C1CSC(=S)N1/N=C/c1cccnc1 | 9.7 | -7.5 | 43.5* | -14.5 | i
Cc1ccc(OCC(=O)Nc2ccc(S(=O)(=O)N(C)C3CCN(C)CC3)cc2)c(C)c1 | -3.4 | -1.5 | -107.0 | 5.6 | +
Cc1ccc[n+](-c2nc([O-])sc2/C=N/Nc2ccc([N+](=O)[O-])cc2)c1 | 14.2 | 116.6 | 60.0* | 17.2 | i
CCC(c1nnnn1-c1ccc2c(c1)OCCO2)N1CCN(C/C=C/c2ccccc2)CC1 (stereo unspecified) | 3.1 | nt | 3.0 | -10.2 | nt
COc1ccccc1CN1CC(C(=O)NCCc2ncccc2C)CCC1=O (stereo unspecified) | -4.1 | 2.2 | -5.5 | 15.0 | i
Cc1ccsc1/C=N/N=C/c1sccc1C | -1.3 | -0.4 | -7.3 | 1.9 | i
N#Cc1c(SCC(=O)Nc2nc3ccccc3s2)sc2c(O)cc(=O)[nH]c12 | -4.4 | nt | -2.9 | 9.4 | nt
NC(=S)NN=Cc1nccc2ccccc12 | 4.8 | nt | 7.2 | 9.1 | nt
COc1ccc(NC(=O)/C(C#N)=C/c2cc(C)n(-c3ccc(N4CCOCC4)c([N+](=O)[O-])c3)c2C)cc1 | 22.4 | 17.2 | -7.6 | 9.2 | i
O=C(Nc1nc2c(ccc3ccccc32)s1)c1ccco1 | -9.5 | 2.4 | -8.7 | 80.6* | i
CCn1c(SCC(=O)Nc2nc(C)c(C)s2)nnc1-c1cccnc1 | 2.9 | -2.4 | 5.6 | 9.7 | i
O=C(CC(Sc1ccc(Br)cc1)C(=O)O)c1ccc(F)cc1 (stereo unspecified) | -3.0 | -2.4 | 39.1* | -14.6 | i
COc1ccc2c(C#N)c3ccccn3c2c1 | -18.9 | 16.9 | 54.4* | -0.5 | i
Nc1nc2ccccc2cc1-c1cccs1 | 0.8 | -8.8 | -11.4 | -2.9 | i
O=C1CCCCC1Sc1nnc(-c2ccc3c(c2)OCO3)o1 (stereo unspecified) | 2.6 | 9.7* | -37.8 | -3.3 | +
CCCCN(C(=O)c1cccc(S(=O)(=O)N2CCOCC2)c1)c1c(N)n(CCC)c(=O)[nH]c1=O | -1.8 | 12.9 | -4.0 | -21.8 | +
